Results from ChEMBL document CHEMBL5390308, “Stapling Amantadine to Melanostatin Neuropeptide: Discovery of Potent Positive Allosteric Modulators of the D2 Receptors” (ACS Med Chem Lett, 2023).
Calls of active or inactive are those of the source. The rule behind the calls is not given here. Where a SMILES comes first, the peptide text is derived from it.

Experiments:
[1] = Neurotoxicity in human SH-SY5Y cells at 125 uM incubated for 48 hrs by MTT assay relative to control; format: functional
Procedure, shortened: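 SH-SY5Y cells pre-differentiated 6 days with retinoic acid and TPA. 6-OHDA freshly prepared in sterile PBS, tested at 125 μM for 48 h; DMSO-solubilised test agents were run alongside (DMSO 0.5% final). Viability read by MTT reduction, expressed as % of control. 14–16 wells, 4 independent experiments; ANOVA with Tukey post hoc versus control.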

D(2) dopamine receptor [2] = target: T1, D(2) dopamine receptor (Homo sapiens, UniProt P14416); test: (§1) Positive allosteric modulator activity at human dopamine D2 receptor expressed in CHO cells assessed as fold increase in dopamine potentiation by measuring reduction of forskolin-stimulated cAMP level at 0.01 nM preincubated for 10 mins followed by forskolin addition measured after 5 mins in presence of dopamine by HTRF assay; format: functional, cell-based; conditions: filed as positive allosteric modulator, time 15.0 min
Procedure, shortened: (§2)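 Dopamine concentration–response curves run alone or with a fixed compound concentration (0.01 or 1 nM) in human D2R-expressing CHO cells. Forskolin-stimulated cAMP inhibition read by HTRF. Dopamine EC50 and Emax derived from the curves. Three independent experiments in duplicate, mean ± SD.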

SH-SY5Y = test: Neurotoxicity in human SH-SY5Y cells at 200 uM incubated for 48 hrs by MTT assay; format: functional, cell-based
Procedure, shortened: (§3)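 SH-SY5Y neuroblastoma cells differentiated 6 days with retinoic acid and TPA. Exposed 48 h to compound at 200 μM dissolved in DMSO (0.5% final), with 6-OHDA at 125 μM in PBS as positive control. MTT reduction read-out as % of control. 14–16 wells from 4 independent experiments, mean ± SD; ANOVA with Tukey post hoc test.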

D(2) dopamine receptor [3] = target: T1, D(2) dopamine receptor; test: (§4) Positive allosteric modulator activity at human dopamine D2 receptor expressed in CHO cells assessed as reduction in forskolin-stimulated cAMP level by measuring maximum efficacy at 0.01 nM preincubated for 10 mins followed by forskolin addition measured after 5 mins in presence of dopamine by HTRF assay relative to control; format: functional, cell-based; conditions: filed as positive allosteric modulator, time 15.0 min; procedure, shortened: as §2
D(2) dopamine receptor [4] = target: T1, D(2) dopamine receptor; test: Agonist activity at human dopamine D2 receptor expressed in CHO cells assessed as reduction in forskolin-stimulated cAMP level at 1 to 1000 nM preincubated for 10 mins followed by forskolin addition measured after 5 mins by HTRF assay; format: functional, cell-based; conditions: dose 1-1000 nM, time 15.0 min
Procedure, shortened: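 Agonist mode, without dopamine, in CHO cells expressing human D2R. Compound tested at 1 nM to 1 μM, with dopamine as positive control. Read-out is inhibition of forskolin-stimulated cAMP accumulation by HTRF. Mean ± standard deviation of three independent measurements.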

D(2) dopamine receptor [5] = target: T1, D(2) dopamine receptor; test: (§5) Positive allosteric modulator activity at human dopamine D2 receptor expressed in CHO cells assessed as reduction in forskolin-stimulated cAMP level at 1 nM preincubated for 10 mins followed by forskolin addition measured after 5 mins in presence of dopamine by HTRF assay; format: functional, cell-based; conditions: time 15.0 min; procedure, shortened: as §2
D(2) dopamine receptor [6] = target: T1, D(2) dopamine receptor; test: as §5, with “level” for “level at 1 nM”, “assay (reference value: 87.08 +/- 24.87 nM)” for “assay”; format: functional, cell-based; procedure, shortened: as §2
D(2) dopamine receptor [7] = target: T1, D(2) dopamine receptor; test: Positive allosteric modulator activity at human dopamine D2 receptor expressed in CHO cells assessed as reduction in forskolin-stimulated cAMP level at 0.01 nM preincubated for 10 mins followed by forskolin addition measured after 5 mins in presence of dopamine by HTRF assay relative to control; format: functional, cell-based; set-up: scale not given: the % may be the effect or the level left; conditions: time 15.0 min
Procedure, shortened: (§6)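 CHO cells expressing human D2R, assayed in the presence of 0.1 μM dopamine. Compounds screened between 0.01 nM and 10 μM. Inhibition of forskolin-stimulated cAMP measured by HTRF and expressed as % increase over the 0.1 μM dopamine effect. Mean ± SD of three independent measurements; Student's t-test, p < 0.05.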

[8] = Neurotoxicity in human SH-SY5Y cells at 200 uM incubated for 48 hrs by MTT assay relative to control; format: functional; procedure, shortened: as §3
[9] = Lipophilicity, logP of the compound in Octan-1-ol/water by shake-flask method; format: physicochemical
D(2) dopamine receptor [10] = target: T1, D(2) dopamine receptor; test: Positive allosteric modulator activity at human dopamine D2 receptor expressed in CHO cells assessed as reduction in forskolin-stimulated cAMP level at 0.01 nM preincubated for 10 mins followed by forskolin addition measured after 5 mins in presence of dopamine by HTRF assay; format: functional, cell-based; conditions: time 15.0 min; procedure, shortened: as §6
D(2) dopamine receptor [11] = target: T1, D(2) dopamine receptor; test: as §1, with “1” for “0.01”; format: functional, cell-based; conditions: filed as positive allosteric modulator, time 15.0 min
Procedure, shortened: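 CHO cells stably expressing human D2R. Dopamine concentration–response curves were run with or without modulator at a fixed concentration. D2R activation was read as inhibition of forskolin-stimulated cAMP accumulation by HTRF. The fold shift was derived from DA EC50 values, with Emax also fitted. Three independent experiments, each in duplicate, mean ± SD.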

D(2) dopamine receptor [12] = target: T1, D(2) dopamine receptor; test: as §4, with “10” for “0.01”; format: functional, cell-based; set-up: scale not given: the % may be the effect or the level left; conditions: time 15.0 min; procedure, shortened: as §6
D(2) dopamine receptor [13] = target: T1, D(2) dopamine receptor; test: as §4, with “1” for “0.01”; format: functional, cell-based; conditions: filed as positive allosteric modulator, time 15.0 min; procedure, shortened: as §2

T1 sequence (P14416 whole entry): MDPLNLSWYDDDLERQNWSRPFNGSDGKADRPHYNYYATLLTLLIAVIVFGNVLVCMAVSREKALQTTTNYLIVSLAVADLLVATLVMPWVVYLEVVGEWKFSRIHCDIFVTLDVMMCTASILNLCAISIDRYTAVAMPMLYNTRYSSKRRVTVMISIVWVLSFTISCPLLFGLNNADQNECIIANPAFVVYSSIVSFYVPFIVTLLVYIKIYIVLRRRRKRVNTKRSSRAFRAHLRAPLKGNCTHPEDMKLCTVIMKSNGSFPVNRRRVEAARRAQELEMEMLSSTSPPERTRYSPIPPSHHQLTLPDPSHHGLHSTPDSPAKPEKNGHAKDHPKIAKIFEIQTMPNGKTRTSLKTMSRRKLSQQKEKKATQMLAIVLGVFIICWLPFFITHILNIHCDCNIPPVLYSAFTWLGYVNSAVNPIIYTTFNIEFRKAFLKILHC

With NCCc1cc(O)c(O)cc1O [OXIDOPAMINE] the Activity [1] was 58.27%.
For CC(C)C[C@H](NC(=O)[C@@H]1CCCN1)C(=O)NCC(=O)NC12CC3CC(CC(C3)C1)C2, the fold change (FC) (D(2) dopamine receptor [2]) was 3.3, the Activity (SH-SY5Y) was “inactive” and the Emax (D(2) dopamine receptor [3]) was 100%. The Activity (D(2) dopamine receptor [4]) was “inactive”, the Activity (D(2) dopamine receptor [5]) was “inactive” and the EC50 (D(2) dopamine receptor [6]) was 26.4 nM. The Activity (D(2) dopamine receptor [7]) was 10.3%.
For CC(C)C[C@H](NC(=O)[C@@H]1CCCN1C(=O)OC(C)(C)C)C(=O)NCC(=O)NC12CC3CC(CC(C3)C1)C2, the fold change (FC) (D(2) dopamine receptor [2]) was 4.9, the Activity [8] was 89.73% and the Emax (D(2) dopamine receptor [3]) was 100%. The logP [9] was 2.62, the Activity (D(2) dopamine receptor [4]) was “inactive” and the Activity (D(2) dopamine receptor [5]) was “inactive”. For the same molecule, the EC50 (D(2) dopamine receptor [6]) was 17.8 nM and the Activity (D(2) dopamine receptor [7]) was 15.3%.
In the case of CC(C)C[C@H](NC(=O)[C@@H]1CCCN1)C(=O)NCC(N)=O (H-Pro-Leu-Gly-NH2), the Activity (D(2) dopamine receptor [10]) is reported as “inactive”, the Activity [8] is reported as 94.09% and the fold change (FC) (D(2) dopamine receptor [11]) is reported as 3.7. The logP [9] was -0.56, the Activity (D(2) dopamine receptor [12]) was 31.9% and the Emax (D(2) dopamine receptor [13]) was 100%.
